Measured values as given in PMC6456254 (ACS chemical neuroscience, 2018).

Experiments:
M1 [1] = settings: cited from earlier work
[2] = Fraction unbound in human plasma; type: in vitro ADME
rat M1 = target: T1, rat M1 (Rattus norvegicus, UniProt P08482); assay: Rat M1 functional assay in high expressing M1 cell line; type: cell-based; settings: rat M1, up to 30 μM
T1 sequence (P08482 1-460): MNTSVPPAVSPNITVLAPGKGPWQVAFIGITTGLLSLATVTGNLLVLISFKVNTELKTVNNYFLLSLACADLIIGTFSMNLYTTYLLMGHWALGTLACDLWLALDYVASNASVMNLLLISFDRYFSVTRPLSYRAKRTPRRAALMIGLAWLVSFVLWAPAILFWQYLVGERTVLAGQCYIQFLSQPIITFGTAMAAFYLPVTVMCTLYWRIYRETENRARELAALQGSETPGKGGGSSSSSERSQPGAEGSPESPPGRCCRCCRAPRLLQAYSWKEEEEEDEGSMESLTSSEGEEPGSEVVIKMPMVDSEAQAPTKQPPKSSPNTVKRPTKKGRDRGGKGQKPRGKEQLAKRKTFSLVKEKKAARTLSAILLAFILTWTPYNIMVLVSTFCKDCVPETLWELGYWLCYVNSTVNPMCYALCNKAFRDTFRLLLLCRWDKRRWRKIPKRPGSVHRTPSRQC
In short: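 Calcium mobilization in CHO cells expressing rat M1. Agonist mode adds no exogenous acetylcholine, and EC50 is derived from the response. PAM mode is run with a fixed EC20 concentration of acetylcholine. Values are means from three independent experiments, each performed in triplicate.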

M1 [3] = type: cell-based; settings: high expressing recombinant cell lines, species not stated
human M2−5 = assay: PAM selectivity versus human M2-5; type: cell-based; settings: read-out: EC50 vs human M2−5
[4] = Fraction unbound in rat plasma; type: in vitro ADME
[5] = Predicted hepatic clearance, rat; type: in vitro ADME
[6] = Predicted hepatic clearance, human; type: in vitro ADME
M2 and M4 = settings: cited from earlier work
Solubility in SGF = type: physicochemical; settings: pH 1.6

Compound: COc1ccc(Cn2cc(C(=O)O)c(=O)c3ccccc32)cc1 [compound 1, BQCA]
- mode of M1 pharmacology (M1 [1]): highly potent and robust M1 ago-PAM

Compound: VU6005877 [24c]
- CLp (In vivo rat PK): 7.3 mL/min/kg
- fraction unbound in plasma, human fu [2]: 0.01
- agonist activity in high-expressing M1 cell line (rat M1): no agonist activity
- M1 agonism (M1 [3]): devoid of M1 agonism
- EC50 (human M2−5): > 30 µM
- fraction unbound in plasma, rat fu [4]: 0.016
- predicted hepatic clearance, rat CLhep [5]: 31.7 mL/min/kg
- predicted hepatic clearance, human CLhep [6]: 13.6 mL/min/kg

Compound: O=C1C(=O)N(Cc2ccc(Br)cc2)c2ccccc21 [compound 9, VU0119498]
- activity at M2 and M4 (M2 and M4): inactive
- M1 agonist activity (M1 [1]; HTS hit): virtually no detectable M1 agonist activity

Compound: VU0451725 [compound 10]
- solubility (Solubility in SGF): < 5 µg/mL
